Reference: ChEMBL document CHEMBL3045750, “New class of algicidal compounds and fungicidal activities derived from a chromene amide of Amyris texana” (2010)
Active and inactive are the calls of the source. The rule behind the calls is not given here.

Columns and labels:
Botrytis cinerea [1] = assay: Fungicidal activity against Botryotinia fuckeliana assessed as growth inhibition at 100 uM after 72 hr by microbioassay; type: functional; conditions: read-out: GI
Method in brief: (§1)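 Botrytis cinerea tested in a 96-well dose-response microbioassay alongside other fungal strains, after compounds were first screened by TLC bioautography against C. fragariae. Three concentrations were used (1.0, 10.0, 100.0 μM), with captan as positive standard. Growth inhibition was read 72 h after treatment.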

Colletotrichum fragariae = assay: Antifungal activity against Colletotrichum fragariae by TLC bioautography; type: functional, organism-based
Agrostis stolonifera = assay: Phytotoxic activity against Agrostis stolonifera var. Penncross at 0.1 to 1000 uM; type: functional, organism-based
Method in brief: (§2)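 Germination phytotoxicity assay on lettuce (Lactuca sativa cv. Iceberg, dicot) and bent grass (Agrostis stolonifera cv. Pencross, monocot), with compounds tested across 0.1-1000 μM. Inhibition was scored visually on a 1-5 scale, where 1 is no inhibition and 5 is complete inhibition of germination.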

Lactuca sativa = assay: Phytotoxic activity against Lettuce cv. Iceberg (lettuce) at 0.1 to 1000 uM; type: functional, organism-based; method in brief: as §2
Cucumis sativus = assay: Phytotoxic activity against Cucumis sativus (cucumber) cotyledon disks assessed as electrolyte leakage; type: functional, organism-based
Botrytis cinerea [2] = assay: Fungicidal activity against Botryotinia fuckeliana assessed as growth inhibition at 10 to 100 uM after 72 hr by microbioassay; type: functional, organism-based; method in brief: as §1

COC(=O)c1cccc2c1C=CC(C)(C)O2
inhibition of growth at 100 µM (Botrytis cinerea [1]): > 50%
Activity (Colletotrichum fragariae): Active

CC1(C)C=Cc2cc(CCN)ccc2O1
Activity (Agrostis stolonifera): inactive
Activity (Lactuca sativa): inactive
Activity (Colletotrichum fragariae): inactive

CC1(C)C=Cc2ccc(CO)cc2O1
inhibition of growth at 100 µM (Botrytis cinerea [1]): > 50%
Activity (Colletotrichum fragariae): Active

CC(C)CC(=O)N(C)CCc1ccc2c(c1)C=CC(C)(C)O2
inhibition of growth at 100 µM (Botrytis cinerea [1]): 80%
Activity (Agrostis stolonifera): inactive
Activity (Lactuca sativa): inactive

C#CC(C)(C)Oc1ccc(CC(=O)OCC)cc1OC
Activity (Colletotrichum fragariae): Active

COC(=O)c1ccc2c(c1)OC(C)(C)C=C2
inhibition of growth at 100 µM (Botrytis cinerea [1]): > 50%
Activity (Colletotrichum fragariae): Active

C#CC(C)(C)Oc1cccc(C(=O)OC)c1
Activity (Colletotrichum fragariae): Active

CC1(C)C=Cc2c(CO)cccc2O1
Activity (Colletotrichum fragariae): Active

CC(C)NCc1cccc2c1C=CC(C)(C)O2
Activity (Agrostis stolonifera): inactive
Activity (Lactuca sativa): inactive
Activity (Colletotrichum fragariae): inactive

CC(C)NCc1ccc2c(c1)OC(C)(C)C=C2
Activity (Agrostis stolonifera): inactive
Activity (Lactuca sativa): inactive
Activity (Colletotrichum fragariae): inactive

C#CC(C)(C)Oc1ccc(CC(=O)OC)cc1
Activity (Colletotrichum fragariae): Active

C#CC(C)(C)Oc1ccc(C(=O)OC)cc1
Activity (Colletotrichum fragariae): Active

CC1(C)C=Cc2cc(CCO)ccc2O1
inhibition of growth at 100 µM (Botrytis cinerea [1]): > 50%
Activity (Cucumis sativus): inactive
Activity (Agrostis stolonifera): inactive
Activity (Lactuca sativa): inactive
Activity (Colletotrichum fragariae): Active

CC(C)NCCc1ccc2c(c1)C=CC(C)(C)O2
Activity (Cucumis sativus): inactive
Activity (Agrostis stolonifera): inactive
Activity (Lactuca sativa): inactive
Activity (Colletotrichum fragariae): inactive

CCOC(=O)Cc1cc2c(c(OC)c1)OC(C)(C)C=C2
Activity (Colletotrichum fragariae): Active

COc1cc(CCO)cc2c1OC(C)(C)C=C2
Activity (Colletotrichum fragariae): Active

CC(C)NCCCc1ccc2c(c1)C=CC(C)(C)O2
Activity (Agrostis stolonifera): inactive
Activity (Lactuca sativa): inactive
Activity (Colletotrichum fragariae): inactive

CNCCc1ccc2c(c1)C=CC(C)(C)O2
Activity (Agrostis stolonifera): inactive
Activity (Lactuca sativa): inactive
Activity (Colletotrichum fragariae): inactive

COC(=O)c1ccc2c(c1)C=CC(C)(C)O2
inhibition of growth at 100 µM (Botrytis cinerea [1]): > 50%
Activity (Colletotrichum fragariae): Active

COC(=O)CCc1ccc(O)cc1
Activity (Colletotrichum fragariae): Active

CC1(C)C=Cc2cc(CCCO)ccc2O1
inhibition of growth at 100 µM (Botrytis cinerea [1]): > 50%
Activity (Colletotrichum fragariae): Active

CC(C)NCc1ccc2c(c1)C=CC(C)(C)O2
Activity (Agrostis stolonifera): inactive
Activity (Lactuca sativa): inactive
Activity (Colletotrichum fragariae): inactive

C#CC(C)(C)Oc1ccc(CCC(=O)OC)cc1
Activity (Colletotrichum fragariae): Active

CC1(C)C=Cc2cc(CO)ccc2O1 [EULATACHROMENE]
inhibition of growth at 100 µM (Botrytis cinerea [1]): 30%
Activity (Cucumis sativus): inactive
Activity (Colletotrichum fragariae): Active

O=C1C2CC=CCC2C(=O)N1SC(Cl)(Cl)Cl (stereo unspecified)
growth inhibition (GI) (Botrytis cinerea [2]): Active

COc1cc(CCNC(C)C)cc2c1OC(C)(C)C=C2
Activity (Agrostis stolonifera): inactive
Activity (Lactuca sativa): inactive
Activity (Colletotrichum fragariae): inactive

COC(=O)CCc1ccc2c(c1)C=CC(C)(C)O2
Activity (Colletotrichum fragariae): Active

COC(=O)Cc1ccc2c(c1)C=CC(C)(C)O2
inhibition of growth at 100 µM (Botrytis cinerea [1]): 30%
Activity (Agrostis stolonifera): inactive
Activity (Lactuca sativa): inactive
Activity (Colletotrichum fragariae): Active
